# Jurkat NFkB inh: inhibitors of the PMA/ionomycin-induced NF-kB reporter in Jurkat cells; PMA/ionomycin-induced NF-kB luciferase reporter, luminescence; inhibition, % at 4 µM; 330,000 compounds, 0.53% hits; AID 435003; in the data active = inhibition above about 50%
# NR2E3 ag-1: activates human NR2E3 receptor | Q9Y5X4 | inhibition of corepressor binding, % at 3.98 µM | 360,000 compounds, 0.35% hits | AID 602229 | CHO-S Gal4-NCOR/VP16-NR2E3 two-hybrid, luciferase;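 active = inhibition above the mean of all tested compounds plus 3 SD, cut at about 70% in these data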;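 note: 0% = DMSO with NR2E3 transfected cells and 100% = cells lacking NR2E3 construct; higher means lower luciferase signal from less NR2E3 corepressor binding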
# NR2E3 ag-2: activates human photoreceptor nuclear receptor NR2E3; Q9Y5X4; GST-NR2E3/biotin-RetCOR TR-FRET, 1536-well; inhibition of corepressor binding, % at 4.78 µM; 320,000 compounds, 0.12% hits; AID 2300;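 active = percent inhibition above the cutoff of mean plus 3 SD of all tested compounds, set per screening campaign, cut at about 20% in these data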;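 note: 0% = DMSO wells and 100% = biotin wells as full block of FRET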
#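 Format: 1536-well format; test system: GST-NR2E3 and biotin-RetCOR proteins; read-out basis: percent inhibition of TR-FRET ratio; timing: 5 h incubation at 4 °C; detection: time-resolved FRET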
# miR-122 sensor: miR-122 inhibition in Huh7 cells. Huh7 miR-122 Renilla luciferase sensor, 48 h; neutral wells = 0, positive control = 100. activation (reporter increase), % at 12.5 µM. 340,000 compounds, 0.3% hits. AID 602342;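 active = mean replicate activation score at least 90 and every replicate individually at or above 90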;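 note: higher luciferase means less miR-122 activity so hits act as miR-122 inhibitors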
# FGF22 binding: FGF22 (human) thermal shift binding. activity (Tm shift, normalised), % at 9.99 µM. Q9HCT0. AID 651658. recombinant FGF22 thermal shift, SYPRO orange fluorescence; percent of sucrose octasulfate shift, DMSO zero. 340,000 compounds, 1.5% hits;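 active = mean Tm shift, scaled 0 neutral to 100 positive control, at about 1.3% or above, every replicate too, limit read from the data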
# Target sequence (Q9HCT0 whole entry, looked up): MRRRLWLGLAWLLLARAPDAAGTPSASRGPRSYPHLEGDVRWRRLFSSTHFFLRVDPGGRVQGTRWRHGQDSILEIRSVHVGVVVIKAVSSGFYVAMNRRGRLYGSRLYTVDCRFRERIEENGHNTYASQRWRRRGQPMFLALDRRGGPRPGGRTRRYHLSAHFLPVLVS
# 697 NFkB inh: lowers PMA/ionomycin-induced NF-kB signal in 697 B cells; 697 B-cell NF-kB luciferase reporter, 16 h; inhibition, % at 4 µM; 330,000 compounds, 0.33% hits; AID 435022; in the data active = inhibition above about 35%
# Jurkat NFkB conf: lowers PMA/ionomycin-induced NF-kB signal in Jurkat cells; shares compounds with Jurkat NFkB inh; Jurkat NF-kB luciferase, 16 h; inhibition, % at 4 µM; 2,700 compounds, 27% hits;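 active = inhibition reaching about 45% at 4 µM in either replicate, limit read from the data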;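 note: plate controls were PMA/ionomycin stimulated DMSO wells for no effect and unstimulated DMSO wells for full effect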
# * = called active by the depositor; · = no result shown; [ ] = dose if it differs, or a comment. This is a sample that favours compounds with a hit; in the whole collection about 2.2% have one here.
SMILES,Jurkat NFkB inh,NR2E3 ag-1,NR2E3 ag-2,miR-122 sensor,FGF22 binding,697 NFkB inh,Jurkat NFkB conf
COc1cccc(NC(=O)C[C@@H]2CC[C@@H]3[C@@H](COc4ccc(NC(=O)c5ccccc5F)cc4C(=O)N3C)O2)c1,·,·,·,12[16.7 µM],0,·,·
CCC(CC)NCC(O)COc1ccc(Br)cc1 (stereo not given),8,-17,-1,·,0,16,·
CN(C)CC(=O)N[C@H]1CC[C@H](CCn2cc(CN(C)C)nn2)O[C@H]1CO,·,·,·,·,0,·,·
CC(=S)/C=C1\Sc2ccccc2N1C,-4,-4,0,-4,0,12,·
O=C(C[C@H]1CC[C@@H]2[C@H](COC[C@H](O)CN2C(=O)Nc2ccc(Cl)cc2)O1)NCC1CC1,·,·,·,-3[16.7 µM],0,·,·
Cn1c(/C=C/c2ccc([N+](=O)[O-])o2)nc2ccccc2c1=O,82*,29,-7,9,·,-35,26
COc1cc(C)c(Cl)cc1S(=O)(=O)n1ccnc1C,0,3,5,7,0,14,·
C[C@H]1CCCCO[C@@H](CN(C)S(=O)(=O)c2cccs2)[C@@H](C)CN([C@@H](C)CO)C(=O)c2cc(NC(=O)Nc3ccc(C(F)(F)F)cc3)ccc2O1,·,·,·,-12[16.7 µM],1,·,·
CC(=O)Nc1ccc(-c2csc(Nc3cc(C)ccn3)n2)cc1,-16,-122,-1,0,0,-48,·
CSc1ccc(CN2CCN(Cc3ccc([N+](=O)[O-])cc3)CC2)cc1,55*,17,0,-2,1,-24,26
CN(C)CCCNC(=O)C[C@@H]1CC[C@H]2[C@@H](COc3ccc(NC(=O)c4cccc(F)c4)cc3C(=O)N2C)O1,·,·,·,-50[16.7 µM],0,·,·
Cc1cc(=O)c2cccc(Br)c2[nH]1,-11,5,0,6,·,3,·
CCOC(=O)c1sc(NC(=S)NC(=O)c2ccccc2)c(C(=O)OCC)c1C,4,-19,-1,-1,·,-45,·
CCOc1ccccc1NC(=O)Cn1nnc(C(=O)NCc2ccco2)c1N,69*,-17,5,136*,·,13,56*
CCCNC(=O)C[C@H]1CC[C@@H]2[C@H](COc3ccc(NC(=O)c4cccc(F)c4)cc3C(=O)N2C)O1,·,·,·,7[16.7 µM],0,·,·
O=C(NCc1cccs1)C1CCN(c2ccc(S(=O)(=O)N3CCOCC3)cc2Cl)CC1,76*,-15,5,63,·,-75,54*
CC1CCN(c2ccccc2NC(=S)NC(=O)c2cccs2)CC1,-7,-25,0,-1,·,-17,·
COc1ccc(/C=C2/C(=O)OCc3cc(OC)c(OC)cc32)cc1,55*,-10,5,·,·,-68,48*
C(=N\Nc1nc2ccccc2s1)/c1ccccn1,84*,·,-1,·,0,22,73*
CCO[C@H]1OC(C(=O)N2CCCC2)=C[C@@H](c2ccc3c(c2)OCO3)[C@@H]1CCCO,·,·,·,·,0,·,·
O=C(NC[C@@H]1[C@@H](c2ccccc2)[C@@H](CO)N1C(=O)Cc1cccnc1)C1CC1,·,·,·,14[16.7 µM],-1,·,·
Clc1ccc(Cn2ncc3c(NCc4ccccc4)ncnc32)c(Cl)c1,65*,·,-3,·,0,-52,32
C[C@H](CO)N1C[C@H](C)[C@@H](CN(C)Cc2ccc(-c3ccccc3)cc2)Oc2ccc(NS(=O)(=O)c3cn(C)cn3)cc2C1=O,·,·,·,-6[16.7 µM],0,·,·
CCOC(=O)c1ccc2nc(NC(=O)C(C)C)sc2c1,-118,-100,2,-8,0,-128,·
Cc1cc(OCC(=O)Nc2ccc(CN3CCOCC3)cc2)c2c(C)cc(=O)oc2c1,-7,-12,-2,0,0,21,·
CCCNC(=O)Nc1ccc2c(c1)C(=O)N(C)C[C@@H](OC)[C@H](C)CN(C(=O)C1CC1)[C@@H](C)CO2,·,·,·,·,0,·,·
NS(=O)(=O)c1cccc(NC(=O)c2cc(=O)c3ccccc3o2)c1,-17,-64,5,·,0,16,·
C[C@@H]1CN([C@H](C)CO)C(=O)c2cccc(NS(=O)(=O)c3cccs3)c2O[C@@H]1CN(C)Cc1ccc(C(F)(F)F)cc1,·,·,·,61[16.7 µM],0,·,·
O=C(COC(=O)CNC(=O)C1CCCCC1)Nc1cc(C(F)(F)F)ccc1Cl,4,5,-1,16,0,-20,·
CCCC#Cc1ccc2c(c1)O[C@H](CN(C)C(=O)c1ccccn1)[C@@H](C)CN([C@@H](C)CO)S2(=O)=O,·,·,·,33[16.7 µM],0,·,·

# Compound activity: PubChem, several laboratories
